pEC50: −log10 of the molar value. Calls of active or inactive are those of the source. The calls are words filed in the database; no cut-off is given here.
Assays:
Human betaherpesvirus 5 [1] = experiment: Antiviral activity against HCMV Towne infected in human HFF cells assessed as reduction in plaque formation treated with compound following viral infection and incubated for 8 to 10 days by crystal violet staining based assay; assay type: functional, organism-based; details: Human betaherpesvirus 5, strain Towne
Human betaherpesvirus 5 [2] = experiment: Antiviral activity against GCV-resistant HCMV Towne infected in human HFF cells assessed as reduction in plaque formation treated with compound following viral infection and incubated for 8 to 10 days by crystal violet staining based assay; assay type: functional, organism-based; details: Human betaherpesvirus 5, strain Towne
Human betaherpesvirus 5 [3] = experiment: Antiviral activity against HCMV TB40 infected in human HFF cells assessed as reduction in plaque formation treated with compound following viral infection and incubated for 8 to 10 days by crystal violet staining based assay; assay type: functional, organism-based; details: Human betaherpesvirus 5, TB40, HFF
HFF = experiment: Cytotoxicity against human HFF cells assessed as reduction in cell viability incubated for 72 hrs or 10 days by MTT assay; assay type: cell-based
Outline: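 MTT assay on uninfected cells exposed to compound for 72 h or 8–10 days, matching the antiviral assay durations. MTT (5 mg/mL stock in PBS) added, then 2–3 h at 37 °C. Formazan absorbance read at 560 nm.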

Human alphaherpesvirus 1 = experiment: Antiviral activity against HSV 1 infected in African green monkey Vero cells assessed as reduction in plaque formation incubated for 36 hrs by crystal violet staining based assay; assay type: functional, organism-based
Outline: (§1)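 Plaque reduction in Vero cells: virus adsorbed 60 min, then compound added in a carboxymethylcellulose overlay. Plaques counted after 36 h by crystal violet staining.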

Human alphaherpesvirus 2 = experiment: Antiviral activity against HSV 2 infected in African green monkey Vero cells assessed as reduction in plaque formation incubated for 36 hrs by crystal violet staining based assay; assay type: functional, organism-based; outline: as §1
Human gammaherpesvirus 4 = experiment: Antiviral activity against EBV infected in human AKATA cells assessed as reduction in IgG-induced lytic virus replication measured at 48 hrs post-lytic induction by qRT-PCR analysis; assay type: functional, organism-based
[4] = Antiviral activity against Mouse Cytomegalovirus Smith (ATCC VR-1399) infected in mouse MEF cells assessed as reduction in plaque formation measured after 3 days by crystal violet staining based assay; assay type: functional, cell-based, Murine cytomegalovirus (strain Smith)
Outline: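 Plaque reduction with MCMV Smith in mouse embryonic fibroblasts, with compound in a carboxymethylcellulose overlay. Assay ended at 3 days and plaques counted after crystal violet staining.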

Human betaherpesvirus 5 [5] = experiment: (§2) Antiviral activity against pp28-luciferase expressing HCMV Towne infected in human HFF cells assessed as reduction in viral replication treated with compound at 24 hrs post viral infection at MOI of 1 PFU/cell and measured after 3 days by luciferase reporter gene assay; assay type: functional, organism-based; details: strain Towne
Outline: (§3)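 Time-of-addition in HFFs infected with HCMV Towne (MOI 1). Add-on: compound added at 0, 6, 24 or 48 hpi. Removal: compound added right after infection and washed out after 0, 6, 24 or 48 h. Luciferase read at 72 hpi.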

Human betaherpesvirus 5 [6] = experiment: as §2, with “immediately after” for “at 24 hrs post”, “PFU/cell followed by compound washout after 6 hrs” for “PFU/cell”; assay type: functional, strain Towne; outline: as §3
Human betaherpesvirus 5 [7] = experiment: Antiviral activity against HCMV Towne infected in human HFF cells assessed as reduction in plaque formation treated with compound following viral infection at MOI of 1 PFU/cell and measured at 10 days post-infection in presence of letermovir by crystal violet staining based assay; assay type: functional, organism-based; details: Human betaherpesvirus 5, strain Towne, 240 h
Human betaherpesvirus 5 [8] = experiment: Antiviral activity againstpp28-luciferase expressing HCMV Towne infected in human HFF cells assessed as reduction in viral replication treated with compound following viral infection at MOI of 1 PFU/cells measured after 3 days in presence of GCV by luciferase reporter gene assay; assay type: functional, organism-based; details: Human betaherpesvirus 5, strain Towne, 72 h
Outline: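 HFFs in 96-well plates were infected with pp28-luciferase Towne HCMV, in which luciferase is driven by the UL99 late promoter, at MOI 1. A dose-response of each drug alone gave its EC₅₀. Combinations started at twice each EC₅₀ in DMEM with 4% FBS, followed by two-fold serial dilutions, and were added after infection. Luciferase was read in cell lysates at 72 hpi. The Bliss ratio is observed over expected inhibition.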

Human betaherpesvirus 5 [9] = experiment: Antiviral activity against pp28-luciferase harboring UL97 C607Y mutant expressing GCV-resistant HCMV Towne infected in human HFF cells assessed as reduction in viral replication at 0.5 to 3 uM treated with compound following viral infection at MOI of 0.1 PFU/cell and measured at 72 hrs post infection by luciferase reporter gene assay; assay type: functional, organism-based; details: strain Towne
Outline: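 HFFs infected with GCV-resistant pp28-luciferase Towne (MOI 0.1), then treated with a compound dilution series. Luciferase, driven by the UL99 late promoter, read in cell lysates at 72 hpi. Data are mean ± SD of triplicates from a single experiment.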

Human betaherpesvirus 5 [10] = experiment: Antiviral activity against HCMV TB40 infected in human HFF cells assessed as reduction in plaque formation at 0.1 to 3 uM treated with compound following viral infection at […] measured after 8 days by crystal violet staining analysis; assay type: functional, organism-based
Outline: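 HFFs (2 × 10⁵/well) infected with HCMV TB40 at about 100 plaques/well for 90 min. Inoculum removed, then DMEM with 0.5% CMC, 4% FBS and compound added. Incubated at 37 °C; plaques stained with crystal violet and counted at 8 dpi. Experiment repeated three times; one representative shown.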

Human betaherpesvirus 5 [11] = experiment: Inhibition of viral protein expression in HCMV Towne infected in human HFF cells assessed as reduction in IE2 expression at 0.1 to 10 uM treated with compound following viral infection at MOI of 1 PFU/cell measured at 72 hrs post infection by Western blot analysis; assay type: functional, organism-based; details: strain Towne
Outline: (§4)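 HFFs infected with HCMV Towne (MOI 1), then treated with compound. Lysates taken at 72 hpi, equal protein loaded on 8–10% Tris-glycine SDS-PAGE and transferred to PVDF. Primary antibodies overnight at 4 °C, HRP secondary, chemiluminescent detection; β-actin as loading control.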

Human betaherpesvirus 5 [12] = experiment: Inhibition of viral protein expression in HCMV Towne infected in human HFF cells assessed as reduction in UL44 expression at 0.1 to 10 uM treated with compound following viral infection at MOI of 1 PFU/cell measured at 72 hrs post infection by Western blot analysis; assay type: functional, organism-based; details: strain Towne; outline: as §4
Human betaherpesvirus 5 [13] = experiment: Inhibition of viral protein expression in HCMV Towne infected in human HFF cells assessed as reduction in UL84 expression at 0.1 to 10 uM treated with compound following viral infection at MOI of 1 PFU/cell measured at 72 hrs post infection by Western blot analysis; assay type: functional, organism-based; details: strain Towne; outline: as §4
Human betaherpesvirus 5 [14] = experiment: Inhibition of viral protein expression in HCMV Towne infected in human HFF cells assessed as reduction in pp65 expression at 0.1 to 10 uM treated with compound following viral infection at MOI of 1 PFU/cell measured at 72 hrs post infection by Western blot analysis; assay type: functional, organism-based; details: strain Towne
Outline: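 Lysates taken at 72 hpi, equal protein run on SDS-PAGE and transferred to PVDF. Immunoblot for viral proteins (IE1/2, UL84, UL44, pp65) with β-actin as loading reference, chemiluminescent detection.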

Human betaherpesvirus 5 [15] = experiment: Antiviral activity against HCMV Towne infected in human HFF cells assessed as reduction in viral DNA replication at 2 uM treated with compound following viral infection at MOI of 0.1 PFU/cell by US17 real time PCR analysis; assay type: functional, organism-based; details: strain Towne
Outline: (§5)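 At set time points supernatants were harvested and cells lysed for DNA. Cell-associated viral DNA and supernatant viral DNA quantified by real-time PCR targeting a 151-bp conserved US17 region.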

Human betaherpesvirus 5 [16] = experiment: Antiviral activity against HCMV Towne infected in human HFF cells assessed as reduction in viral DNA yields in the supernatant at 2 uM treated with compound following viral infection at MOI of 0.1 PFU/cell by US17 real time PCR analysis; assay type: functional, organism-based; details: strain Towne; outline: as §5
Human betaherpesvirus 5 [17] = experiment: Inhibition of viral protein expression in HCMV Towne infected in human HFF cells assessed as reduction in IE1 expression at 0.1 to 10 uM treated with compound following viral infection at MOI of 1 PFU/cell measured at 72 hrs post infection by Western blot analysis; assay type: functional, organism-based; details: strain Towne; outline: as §4
Human betaherpesvirus 5 [18] = experiment: Antiviral activity against HCMV Towne infected in human HFF cells assessed as reduction in viral DNA replication at 1.5 uM treated with compound following viral infection at MOI of 0.1 PFU/cell by US17 real time PCR analysis; assay type: functional, organism-based; details: strain Towne; outline: as §5
Human betaherpesvirus 5 [19] = experiment: Antiviral activity against HCMV Towne infected in human HFF cells assessed as reduction in viral DNA yields in the supernatant at 1.5 uM treated with compound following viral infection at MOI of 0.1 PFU/cell by US17 real time PCR analysis; assay type: functional, organism-based; details: strain Towne; outline: as §5

Structure (SMILES)	pEC50 (Human betaherpesvirus 5 [1])	pEC50 (Human betaherpesvirus 5 [2])	pEC50 (Human betaherpesvirus 5 [3])	CC50 (HFF) [µM]	Activity (Human betaherpesvirus 5 [5])	pEC50 (Human betaherpesvirus 5 [7])	pEC50 (Human betaherpesvirus 5 [8])	Activity (Human betaherpesvirus 5 [9])	Activity (Human betaherpesvirus 5 [10])	inhibition (Human betaherpesvirus 5 [11])	inhibition (Human betaherpesvirus 5 [12])	inhibition (Human betaherpesvirus 5 [13])	inhibition (Human betaherpesvirus 5 [14])	further results
CCc1ccc(NC(=O)[C@H](Cc2c[nH]c3ccccc23)NC(=O)[C@@H]2Cc3ccccc3CN2)cc1	6.19	6.77	6.47	86	inactive	6.85	6.26	Active	Active	Active	Active	Active	Active	pEC50 (Human alphaherpesvirus 1; Human alphaherpesvirus 1, Vero, 36 h, read-out: EC50): 5.75; pEC50 (Human alphaherpesvirus 2; Human alphaherpesvirus 2, Vero, 36 h, read-out: EC50): 5.89; EC50 (Human gammaherpesvirus 4): Not Active; pEC50 ([4]; Murid betaherpesvirus 1, ATCC VR-1399, MEF, 72 h, read-out: EC50): 4.93; inhibition (INH) (Human betaherpesvirus 5 [6]): 100%; Activity (Human betaherpesvirus 5 [15]): Active; Activity (Human betaherpesvirus 5 [16]): Active
Nc1c(S(=O)(=O)c2cccs2)c2nc3ccccc3nc2n1Cc1ccccc1	6.41	6.59	6.48	> 250	inactive	6.89	6.24	Active	Active	Active	Active	Active	Active	EC50 (Human alphaherpesvirus 1; vero): Not Active; EC50 (Human alphaherpesvirus 2; vero): Not Active; pEC50 (Human gammaherpesvirus 4; human gammaherpesvirus 4, 48 h, read-out: EC50): < 5.00; EC50 ([4]; mef): Not Active; Activity (Human betaherpesvirus 5 [6]; strain Towne): Active; inhibition (Human betaherpesvirus 5 [17]): Active; Activity (Human betaherpesvirus 5 [18]): Active; Activity (Human betaherpesvirus 5 [19]): Active

From ChEMBL document CHEMBL4354867, “Validation and Characterization of Five Distinct Novel Inhibitors of Human Cytomegalovirus” (J Med Chem, 2020)
